The values below come from ChEMBL document CHEMBL4014320 (J Med Chem, 2017).

Structures are written as SMILES.

The target of assay [1] is T1, Peroxisome proliferator-activated receptor gamma (Homo sapiens, UniProt P37231).
T1 sequence (P37231 whole entry): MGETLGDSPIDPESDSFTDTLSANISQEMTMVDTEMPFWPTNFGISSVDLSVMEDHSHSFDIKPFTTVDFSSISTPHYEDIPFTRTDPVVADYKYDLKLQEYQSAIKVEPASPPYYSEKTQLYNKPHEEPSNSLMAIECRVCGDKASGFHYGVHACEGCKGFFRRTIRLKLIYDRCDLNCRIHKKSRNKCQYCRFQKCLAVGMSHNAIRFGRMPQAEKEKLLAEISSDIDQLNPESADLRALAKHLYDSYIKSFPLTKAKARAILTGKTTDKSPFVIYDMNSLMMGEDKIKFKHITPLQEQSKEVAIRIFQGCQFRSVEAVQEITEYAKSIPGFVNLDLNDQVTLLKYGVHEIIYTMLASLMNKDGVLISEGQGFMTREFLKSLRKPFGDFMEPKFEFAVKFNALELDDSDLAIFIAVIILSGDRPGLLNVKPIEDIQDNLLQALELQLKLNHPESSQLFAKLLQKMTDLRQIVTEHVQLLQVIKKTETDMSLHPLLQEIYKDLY
As to the kind of experiment: Agonist activity at human GAL4 fused PPARgamma-Hinge-LBD expressed in HEK293T cells after 18 hrs by luciferase reporter gene assay. It counts as cell-based, HEK-293T. A digest of the protocol: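 HEK293T cells were co-transfected with human GAL4-PPARγ-hinge-LBD and a 5× multimerized UAS-luciferase reporter (4.5 μg each) and grown serum-free for 18 h at 37 °C under 5% CO2. After 18 h, luminescence was read. EC50 came from plotting fold change over DMSO; points were run in triplicate, with two biological replicates.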

For assay [2], the target named is T2, Peroxisome proliferator-activated receptor gamma (Homo sapiens) (UniProt P37231).
T2 sequence (whole entry): T1 sequence (P37231 whole entry)
Briefly: Agonist activity at human GAL4 fused PPARgamma-Hinge-LBD expressed in HEK293T cells after 18 hrs by luciferase reporter gene assay relative to rosiglitazone. Conditions: HEK-293T. It counts as cell-based. In a few lines:
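HEK293T cells carried transfected human GAL4-PPARγ-hinge-LBD and a 5× UAS-luciferase reporter. Maximal transcriptional output was normalized to rosiglitazone, taken as 100% transactivation. Points were run in triplicate, with two biological replicates.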

For the next assay, the system named is Rattus norvegicus. Briefly: Antidiabetic activity in Zucker fa/fa rat assessed as decrease in blood glucose levels at 0.3 mg/kg administered via oral gavage for 14 days by oral glucose tolerance test. It counts as functional. Also on record: scale not given: the % may be the effect or the level left.

Regarding `O=S(=O)(Nc1cc(Cl)c(Oc2cnc3ccccc3c2)c(Cl)c1)c1ccc(Br)cc1OC(F)(F)F`, in assay [1], the EC50 amounted to 4 nM. Further, the Activity in assay [2] stood at 21%.
`O=S(=O)(Nc1cc(Cl)c(Oc2cnc3ccccc3c2)c(Cl)c1)c1cc(F)c(Br)cc1F`: the EC50 in assay [1] worked out at 131 nM. In assay [2], this compound returned an Activity of 10%.
On to `O=S(=O)(Nc1cc(Cl)c(Oc2cnc3ccccc3c2)c(Cl)c1)c1ccc(Cl)cc1Cl` [INT131], for which the Activity in the assay with Rattus norvegicus was determined as 30%.
For the compound `O=S(=O)(Nc1cc(Cl)c(Oc2cnc3ccccc3c2)c(Cl)c1)c1ccc(Br)cc1F`, in assay [1], a half-maximal effect (EC50) was put at 2 nM. In assay [2], this compound yielded an Activity of 13%.
`O=S(=O)(Nc1cc(Cl)c(Oc2cnc3ccccc3c2)c(Cl)c1)c1cccs1` returned an Activity in assay [2] of 14%.
Consider `O=S(=O)(Nc1cc(Cl)c(Oc2cnc3ccccc3c2)c(Cl)c1)c1ccccc1Cl`, for which the EC50 in assay [1] worked out at 5810 nM. The compound also returned an Activity in assay [2] of 19%.
With `O=S(=O)(Nc1cc(Cl)c(Oc2cnc3ccccc3c2)c(Cl)c1)c1ccc(Br)c(C(F)(F)F)c1`, the response in assay [1] was half-maximal at 957 nM (EC50). The Activity in assay [2] came to 18%.
On to `Cc1cc(C)c(S(=O)(=O)Nc2cc(Cl)c(Oc3cnc4ccccc4c3)c(Cl)c2)c(C)c1`, for which the EC50 in assay [1] was 3310 nM. In assay [2], this compound registered an Activity of 14%.
For `O=S(=O)(Nc1cc(Cl)c(Oc2cnc3ccccc3c2)c(Cl)c1)c1ccc(Br)cc1Cl`, in assay [1], the EC50 turned out to be 134 nM. The same compound displayed an Activity in assay [2] of 27%.
Turning to `O=S(=O)(Nc1cc(Cl)c(Oc2cnc3ccccc3c2)c(Cl)c1)c1ccc(Br)cc1`, in assay [1], the response was half-maximal at 151 nM (EC50). Further, in assay [2], the Activity was determined as 11%.
Take `O=S(=O)(Nc1cc(Cl)c(Oc2cnc3ccccc3c2)c(Cl)c1)c1ccc(Br)cc1C(F)(F)F`: the EC50 in assay [1] is 94 nM. Also, the Activity in assay [2] stood at 34%.
Turning to `COc1cccc(C(=O)Nc2cc(Cl)c(Oc3cnc4ccccc4c3)c(Cl)c2)c1`, in assay [2], the Activity was 2%.
Take `O=S(=O)(Nc1cc(Cl)c(Oc2cnc3ccccc3c2)c(Cl)c1)c1ccc(Br)c(F)c1`: the EC50 in assay [1] turned out to be 169 nM. The compound also had an Activity in assay [2] of 9%.
For `O=S(=O)(Nc1cc(Cl)c(Oc2cnc3ccccc3c2)c(Cl)c1)c1ccc2ccccc2c1`, the EC50 in assay [1] was 4290 nM. The compound also returned an Activity in assay [2] of 23%.
Taken in the same sequence, the figures for `Cc1cc(S(=O)(=O)Nc2cc(Cl)c(Oc3cnc4ccccc4c3)c(Cl)c2)ccc1Br` were 600 nM and 29%.

Usually EC50 stands for the concentration that produces a half-maximal response.
